Like-named read-outs stand apart in the source and are kept apart here.
Experiments:
[1] = Potentiometric determination of complex formation constants; assay type: physicochemical; conditions: I = 0.15 mol dm^−3 NaCl
Method in brief: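 Test ligand in 3 × 10−3 mol dm−3 HCl with 0.15 mol dm−3 NaCl, in fresh DI water, titrated with carbonate-free 0.1 mol dm−3 NaOH. Runs: acid alone, ligand alone, and ligand plus Fe(III) at 3 × 10−3, 1.5 × 10−3 or 1 × 10−3 mol dm−3 (metal:ligand 1:1, 1:2, 1:3). Water bath ±0.1 °C, pH glass electrode, pH 2–11, triplicate. Log β refined jointly from the three ratios.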

[2] = cited from earlier work
[3] = Thermodynamic properties of iron; assay type: physicochemical; conditions: I = 0.15 mol dm^−3 NaCl
Method in brief: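 Log β came from potentiometric titrations at 25, 37 and 40 °C in 0.15 mol dm−3 NaCl. ΔG was computed as −2.303RT log10 β. ΔH and ΔS per species were taken as the slope and intercept, respectively, of a Van't Hoff plot across the three temperatures. Units: ΔG and ΔH in kJ mol−1, ΔS in kJ mol−1 K−1.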

[4] = Potentiometric titration, protonation constants; assay type: physicochemical; conditions: I = 0.15 mol dm^−3 NaCl
[5] = 298.15 K and 0.05 M, ref Gergely et al. 21
[6] = 298.15 K and 0.15 mol dm^−3 NaNO3, ref Angkawijaya et al. 22

Compound: NCC(=O)O [Gly, glycine]
- log β ([1]; complex [MA2H−2], 25 °C): 6.54(5)
- log β ([1]; complex [MA2H−2], 37 °C): 7.55(4)
- log β ([1]; complex [MA2H−2], 40 °C): 8.17(8)
- log β ([1]; complex [MA2H−3], 25 °C): −4.65(11)
- log β ([1]; complex [MA2H−3], 37 °C): −2.95(5)
- log β ([1]; complex [MA2H−3], 40 °C): −1.57(9)
- log β ([1]; complex [MA2H−4], 40 °C): −11.78(10)
- log β ([1]; complex [MA2], 25 °C): 19.10(11)
- log β ([1]; complex [MA2], 37 °C): 19.54(10)
- log β ([1]; complex [MA2], 40 °C): 19.72(13)
- log β ([1]; complex [MA3], 25 °C): 27.59(9)
- log β ([1]; complex [MA3], 37 °C): 28.35(3)
- log β ([1]; complex [MA3], 40 °C): 28.49(14)
- log β ([1]; complex [MAH−1], 25 °C): 6.21(2)
- log β ([1]; complex [MAH−1], 37 °C): 6.63(2)
- log β ([1]; complex [MAH−1], 40 °C): 6.75(5)
- log β ([1]; complex [MAH−2], 25 °C): 2.32(2)
- log β ([1]; complex [MAH−2], 37 °C): 3.34(3)
- log β ([1]; complex [MAH−2], 40 °C): 3.78(8)
- log β ([1]; complex [MA], 25 °C): 9.17(6)
- log β ([1]; complex [MA], 37 °C): 9.59(3)
- log β ([1]; complex [MA], 40 °C): 9.89(11)
- pKa1 [2, 5]: 2.33
- pKa2 [2, 5]: 9.61
- pKa1 [2, 6]: 2.32
- pKa2 [2, 6]: 9.62
- −ΔG ([3]; complex [MA2H−2], 25 °C): 37.35 kJ/mol
- −ΔG ([3]; complex [MA2H−2], 37 °C): 44.82 kJ/mol
- −ΔG ([3]; complex [MA2H−2], 40 °C): 48.99 kJ/mol
- ΔH ([3]; complex [MA2H−2]): 181.30 kJ/mol
- ΔS ([3]; complex [MA2H−2]): −0.73 kJ mol^−1 K^−1
- −ΔG ([3]; complex [MA2H−3], 25 °C): -26.53 kJ/mol
- −ΔG ([3]; complex [MA2H−3], 37 °C): -17.51 kJ/mol
- −ΔG ([3]; complex [MA2H−3], 40 °C): -9.43 kJ/mol
- ΔH ([3]; complex [MA2H−3]): 333.89 kJ/mol
- ΔS ([3]; complex [MA2H−3]): −1.20 kJ mol^−1 K^−1
- −ΔG ([3]; complex [MA2], 25 °C): 109.22 kJ/mol
- −ΔG ([3]; complex [MA2], 37 °C): 116.01 kJ/mol
- −ΔG ([3]; complex [MA2], 40 °C): 118.26 kJ/mol
- ΔH ([3]; complex [MA2]): 67.46 kJ/mol
- ΔS ([3]; complex [MA2]): −0.59 kJ mol^−1 K^−1
- −ΔG ([3]; complex [MA3], 25 °C): 157.48 kJ/mol
- −ΔG ([3]; complex [MA3], 37 °C): 168.38 kJ/mol
- −ΔG ([3]; complex [MA3], 40 °C): 170.82 kJ/mol
- ΔH ([3]; complex [MA3]): 109.24 kJ/mol
- ΔS ([3]; complex [MA3]): −0.89 kJ mol^−1 K^−1
- −ΔG ([3]; complex [MAH−1], 25 °C): 35.46 kJ/mol
- −ΔG ([3]; complex [MAH−1], 37 °C): 39.35 kJ/mol
- −ΔG ([3]; complex [MAH−1], 40 °C): 40.50 kJ/mol
- ΔH ([3]; complex [MAH−1]): 63.72 kJ/mol
- ΔS ([3]; complex [MAH−1]): −0.33 kJ mol^−1 K^−1
- −ΔG ([3]; complex [MAH−2], 25 °C): 13.27 kJ/mol
- −ΔG ([3]; complex [MAH−2], 37 °C): 19.83 kJ/mol
- −ΔG ([3]; complex [MAH−2], 40 °C): 22.66 kJ/mol
- ΔH ([3]; complex [MAH−2]): 166.89 kJ/mol
- ΔS ([3]; complex [MAH−2]): −0.60 kJ mol^−1 K^−1
- −ΔG ([3]; complex [MA], 25 °C): 52.34 kJ/mol
- −ΔG ([3]; complex [MA], 37 °C): 56.96 kJ/mol
- −ΔG ([3]; complex [MA], 40 °C): 59.31 kJ/mol
- ΔH ([3]; complex [MA]): 79.55 kJ/mol
- ΔS ([3]; complex [MA]): −0.44 kJ mol^−1 K^−1
- pKa1 ([4]; 25 °C): 2.51(7)
- pKa2 ([4]; 25 °C): 9.68(3)
- pKa1 ([4]; 37 °C): <2
- pKa2 ([4]; 37 °C): 9.37(1)
- pKa1 ([4]; 40 °C): <2
- pKa2 ([4]; 40 °C): 9.27(2)

Compound: O=C(O)[C@@H]1CCCN1 [Pro, reference compound]
- pKa1 ([2]; ref Zhu et al. 23): 1.99

Reference: publication PMC9083272 (RSC Advances, 2018)
